The subject of one experiment is Escherichia coli. The experiment in a line: Antimicrobial activity against Escherichia coli ATCC […] after 18 to 24 hrs by alamar blue assay. The conditions noted are these: Escherichia coli; read-out: MIC. Type of experiment: functional. In a few lines: (§1)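 Broth microdilution per NCCLS in Mueller-Hinton broth, 8-point twofold dilutions, 384-well format. Exponential-phase cells at 5 × 10^5 cells/ml incubated with compound 18–24 h at 37 °C, then 20% Alamar blue added and fluorescence read. MIC90 taken as the lowest concentration preventing at least 90% bacterial growth.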

The test system of experiment [1] is Staphylococcus aureus. The experiment in a line: Antimicrobial activity against methicillin-resistant Staphylococcus aureus isolate NTUH4722 after 18 to 24 hrs by alamar blue assay. In kind it is functional. In a few lines:
(§2)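 Broth microdilution per NCCLS standard, Mueller-Hinton broth, 8-point twofold dilutions; exponentially growing cells at 5 10^5 cells/ml with compound, 18–24 h at 37 C; 20% Alamar blue added, fluorescence read; MIC90 taken as lowest concentration preventing at least 90% growth.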

In experiment [2] the test system is Staphylococcus aureus. The experiment in a line: Antimicrobial activity against Staphylococcus aureus ATCC 29213 after 18 to 24 hrs by alamar blue assay.
In experiment [3] the test system is Staphylococcus aureus. The experiment in a line: Antimicrobial activity against oxacillin- and methicillin-resistant Staphylococcus aureus isolate Sa-OXA-R2 after 18 to 24 hrs by alamar blue assay. In kind it is functional. In a few lines:
as §2
Background: Alamar Blue is a resazurin reagent that responds to reducing activity.

A further experiment deals with Pseudomonas aeruginosa. As to the kind of experiment: Antimicrobial activity against Pseudomonas aeruginosa ATCC 25619 after 18 to 24 hrs by alamar blue assay. The conditions noted are these: Pseudomonas aeruginosa, ATCC 25619; read-out: MIC. In kind it is functional. In a few lines: as §1
Experiment [4] deals with Mycolicibacterium smegmatis. The experiment in a line: Antimicrobial activity against Mycobacterium smegmatis BCRC 11565 after 18 to 24 hrs by alamar blue assay. In kind it is functional. The conditions noted are these: Mycolicibacterium smegmatis, BCRC 11565; read-out: MIC. In a few lines:
as §1

A further experiment relates to Bacillus subtilis. The experiment in a line: Antimicrobial activity against Bacillus subtilis ATCC 23857 after 18 to 24 hrs by alamar blue assay. Type of experiment: functional. In a few lines:
as §1

The test system of the next experiment is Acinetobacter baumannii. The experiment in a line: Antimicrobial activity against Acinetobacter baumannii ATCC 49139 after 18 to 24 hrs by alamar blue assay. Conditions: Acinetobacter baumannii, ATCC 49139; read-out: MIC. Type of experiment: functional. In outline: as §1
For experiment [5], the system named is Stenotrophomonas maltophilia. The experiment in a line: Antimicrobial activity against Stenotrophomonas maltophilia ATCC 13637 after 18 to 24 hrs by alamar blue assay. Type of experiment: functional. Conditions: Stenotrophomonas maltophilia, ATCC 13637; read-out: MIC. In outline:
as §1

In experiment [6] the test system is Staphylococcus aureus. As to the kind of experiment: Antimicrobial activity against methicillin-resistant Staphylococcus aureus ATCC 33592 after 18 to 24 hrs by alamar blue assay. Type of experiment: functional. The conditions noted are these: Staphylococcus aureus, ATCC 33592; read-out: MIC. In a few lines: as §2
The subject of another experiment is Serratia marcescens. As to the kind of experiment: Antimicrobial activity against Serratia marcescens ATCC 14756 after 18 to 24 hrs by alamar blue assay. The conditions noted are these: Serratia marcescens, ATCC 14756; read-out: MIC. In kind it is functional. In outline: as §1

In brackets after ≈: the same amount, converted by molar mass.

As to `CC1=CC(NC(=O)C(C)Oc2ccccc2)N(c2nc(C)c(C)c(O)n2)N1` (centres undefined), the MIC is greater than 256 µg/mL in the experiment on Escherichia coli; 1 µg/mL (≈ 2.71 µM) against Staphylococcus aureus [1]; 1 µg/mL (≈ 2.71 µM) in the experiment with Staphylococcus aureus [2]; 1 µg/mL (≈ 2.71 µM) in the experiment on Staphylococcus aureus [3]; greater than 256 µg/mL with Pseudomonas aeruginosa; 0.25 µg/mL (≈ 0.677 µM) in experiment [4]. Moreover, the MIC was 0.25 µg/mL (≈ 0.677 µM) in the experiment on Bacillus subtilis; greater than 256 µg/mL in the experiment with Acinetobacter baumannii; greater than 256 µg/mL in experiment [5]; 0.25 µg/mL (≈ 0.677 µM) with Staphylococcus aureus [6]; greater than 256 µg/mL in the experiment on Serratia marcescens.
With `CSc1ccccc1-c1nnc(NC(=O)c2nc3ccccc3s2)o1`, the minimum inhibitory concentration (MIC) in the experiment on Escherichia coli is greater than 256 µg/mL; with Staphylococcus aureus [1], 2 µg/mL (≈ 5.43 µM); in the experiment with Staphylococcus aureus [2], 4 µg/mL (≈ 10.9 µM); in the experiment on Staphylococcus aureus [3] it was 4 µg/mL (≈ 10.9 µM); in the experiment with Pseudomonas aeruginosa it was greater than 256 µg/mL; in [4] it was 0.5 µg/mL (≈ 1.36 µM). For the same compound, the MIC in the experiment with Bacillus subtilis is 0.5 µg/mL (≈ 1.36 µM); in the experiment on Acinetobacter baumannii, greater than 256 µg/mL; in [5] it was greater than 256 µg/mL; in the experiment with Staphylococcus aureus [6], 2 µg/mL (≈ 5.43 µM); with Serratia marcescens it was greater than 256 µg/mL.
Consider `O=C(Nc1nnc(-c2ccc(F)cc2)o1)c1cccc(Cl)c1`, for which the minimal inhibitory concentration (MIC) in the experiment on Escherichia coli is greater than 256 µg/mL; in the experiment on Staphylococcus aureus [1], 1 µg/mL (≈ 3.15 µM); in the experiment on Staphylococcus aureus [2], 1 µg/mL (≈ 3.15 µM); in the experiment on Staphylococcus aureus [3], 4 µg/mL (≈ 12.6 µM); in the experiment on Pseudomonas aeruginosa, greater than 256 µg/mL; in experiment [4] it was 0.5 µg/mL (≈ 1.57 µM). The MIC with Bacillus subtilis is 0.5 µg/mL (≈ 1.57 µM); in the experiment on Acinetobacter baumannii it was greater than 256 µg/mL; in [5], greater than 256 µg/mL; with Staphylococcus aureus [6] it was 0.5 µg/mL (≈ 1.57 µM); with Serratia marcescens it was greater than 256 µg/mL.
`CCOC(=O)c1c(NC(=O)c2ccc([N+](=O)[O-])o2)sc2c1CCN(C(C)=O)C2`: the minimal inhibitory concentration (MIC) came to 256 µg/mL (≈ 628 µM) with Escherichia coli; 1 µg/mL (≈ 2.45 µM) with Staphylococcus aureus [1]; 1 µg/mL (≈ 2.45 µM) against Staphylococcus aureus [2]; 1 µg/mL (≈ 2.45 µM) in the experiment on Staphylococcus aureus [3]; 128 µg/mL (≈ 314 µM) with Pseudomonas aeruginosa; 0.5 µg/mL (≈ 1.23 µM) in experiment [4]. In addition, the minimum inhibitory concentration (MIC) amounted to 0.06 µg/mL (≈ 0.147 µM) against Bacillus subtilis; 12 µg/mL (≈ 29.5 µM) with Acinetobacter baumannii; 32 µg/mL (≈ 78.5 µM) in [5]; 4 µg/mL (≈ 9.82 µM) in the experiment on Staphylococcus aureus [6]; 32 µg/mL (≈ 78.5 µM) in the experiment on Serratia marcescens.
As to `Cc1c(CC(=O)N[C@@H](CCCNC(N)=O)C(=O)O)c(=O)oc2c(C)c3occ(-c4ccc(Cl)cc4)c3cc12`, the minimum inhibitory concentration (MIC) with Escherichia coli was greater than 256 µg/mL; against Staphylococcus aureus [1], 2.5 µg/mL (≈ 4.63 µM); in the experiment on Staphylococcus aureus [2] it was 1.25 µg/mL (≈ 2.31 µM); with Staphylococcus aureus [3] it was 2.5 µg/mL (≈ 4.63 µM); in the experiment with Pseudomonas aeruginosa, greater than 256 µg/mL; in [4], 1 µg/mL (≈ 1.85 µM). The minimal inhibitory concentration (MIC) against Bacillus subtilis is greater than 64 µg/mL; with Acinetobacter baumannii, greater than 256 µg/mL; in [5], greater than 256 µg/mL; in the experiment on Staphylococcus aureus [6], 2.5 µg/mL (≈ 4.63 µM); with Serratia marcescens, greater than 256 µg/mL.
Turning to `O=C(Nc1cccc(C2=Nc3ccccc3C2)c1)c1ccc([N+](=O)[O-])o1`, the minimal inhibitory concentration (MIC) in the experiment with Escherichia coli came to 256 µg/mL (≈ 737 µM); in the experiment on Staphylococcus aureus [1] it was 0.5 µg/mL (≈ 1.44 µM); with Staphylococcus aureus [2] it was 0.5 µg/mL (≈ 1.44 µM); with Staphylococcus aureus [3], 0.5 µg/mL (≈ 1.44 µM); in the experiment on Pseudomonas aeruginosa, 128 µg/mL (≈ 369 µM); in experiment [4] it was 0.5 µg/mL (≈ 1.44 µM). Moreover, the minimum inhibitory concentration (MIC) turned out to be 0.06 µg/mL (≈ 0.173 µM) in the experiment with Bacillus subtilis; 12 µg/mL (≈ 34.5 µM) with Acinetobacter baumannii; 32 µg/mL (≈ 92.1 µM) in experiment [5]; 0.25 µg/mL (≈ 0.72 µM) in the experiment on Staphylococcus aureus [6]; 32 µg/mL (≈ 92.1 µM) in the experiment with Serratia marcescens.
For `CCCCN(C)S(=O)(=O)c1ccc(C(=O)Nc2nnc(-c3cccc(OC)c3)o2)cc1`, the MIC in the experiment on Escherichia coli was greater than 256 µg/mL; in the experiment with Staphylococcus aureus [1], 16 µg/mL (≈ 36 µM); with Staphylococcus aureus [2], 4 µg/mL (≈ 9 µM); in the experiment with Staphylococcus aureus [3], 32 µg/mL (≈ 72 µM); in the experiment on Pseudomonas aeruginosa it was greater than 256 µg/mL; in experiment [4], 0.5 µg/mL (≈ 1.12 µM). Besides, the MIC is 0.5 µg/mL (≈ 1.12 µM) in the experiment on Bacillus subtilis; greater than 256 µg/mL with Acinetobacter baumannii; greater than 256 µg/mL in experiment [5]; 8 µg/mL (≈ 18 µM) in the experiment with Staphylococcus aureus [6]; greater than 256 µg/mL with Serratia marcescens.
For the compound `O=C(Nc1cc(Cl)c(Cl)c(Cl)c1)c1cc(Br)cc(Br)c1O`, the MIC with Escherichia coli is 8 µg/mL (≈ 16.9 µM); against Staphylococcus aureus [1], no more than 0.03 µg/mL; in the experiment with Staphylococcus aureus [2], no more than 0.03 µg/mL; with Staphylococcus aureus [3], no more than 0.03 µg/mL; in the experiment on Pseudomonas aeruginosa, 16 µg/mL (≈ 33.7 µM); in experiment [4] it was 0.5 µg/mL (≈ 1.05 µM). Moreover, the MIC is less than 0.03 µg/mL with Bacillus subtilis; 16 µg/mL (≈ 33.7 µM) in the experiment on Acinetobacter baumannii; 16 µg/mL (≈ 33.7 µM) in [5]; 0.06 µg/mL (≈ 0.126 µM) in the experiment on Staphylococcus aureus [6]; 16 µg/mL (≈ 33.7 µM) with Serratia marcescens.
With `Cc1c(CC(=O)N2CCC(C(=O)O)CC2)c(=O)oc2c(C)c3occ(-c4ccc(F)cc4)c3cc12`, the MIC with Escherichia coli was greater than 256 µg/mL; against Staphylococcus aureus [1], 2.5 µg/mL (≈ 5.24 µM); against Staphylococcus aureus [2], 2.5 µg/mL (≈ 5.24 µM); in the experiment on Staphylococcus aureus [3], 2.5 µg/mL (≈ 5.24 µM); in the experiment with Pseudomonas aeruginosa it was greater than 256 µg/mL; in experiment [4], 1 µg/mL (≈ 2.09 µM). The MIC against Bacillus subtilis is greater than 64 µg/mL; in the experiment on Acinetobacter baumannii it was greater than 256 µg/mL; in [5], greater than 256 µg/mL; in the experiment on Staphylococcus aureus [6] it was 1.25 µg/mL (≈ 2.62 µM); in the experiment on Serratia marcescens, greater than 256 µg/mL.

The term MIC denotes the smallest concentration in the dilution series that meets the test's criterion for growth inhibition.

These data come from ChEMBL document CHEMBL1629439, “High-throughput identification of antibacterials against methicillin-resistant Staphylococcus aureus (MRSA) and the transglycosylase” (Bioorg Med Chem, 2010).
